Assay results from ChEMBL document CHEMBL1833879, “Anti-obesity effects of the methanolic extract and chakasaponins from the flower buds of Camellia sinensis in mice” (2011).
Active and inactive are the calls of the source. The rule behind the calls is not given here.

Experiments:
Mus musculus [1] = test: Antiobesity activity in ddY mouse assessed as food intake at 50 mg/kg, po measured upto 3 days (RVb = 15.2 g); assay type: functional
Mus musculus [2] = test: Antiobesity activity in capsaicin treated ddY mouse assessed as gastric emptying at 50 mg/kg, po measured for 30 mins by Phenol red method (RVb = 85.8 +/- 2 %); assay type: functional, Stomach
Mus musculus [3] = test: Antiobesity activity in ddY mouse assessed as gastric emptying at 25 mg/kg, po measured for 30 mins by Phenol red method (RVb = 86.6 +/- 1.8 %); assay type: functional, Stomach
Mus musculus [4] = test: Antiobesity activity in ddY mouse assessed as gastric emptying at 50 mg/kg, po measured for 30 mins by Phenol red method (RVb = 86.6 +/- 1.8 %); assay type: functional, Stomach
Mus musculus [5] = test: Antiobesity activity in capsaicin-treated ddY mouse assessed as gastric emptying at 25 mg/kg, po measured for 30 mins by Phenol red method (RVb = 85.8 +/- 2 %); assay type: functional, Stomach
Mus musculus [6] = test: Antiobesity activity in ddY mouse assessed as inhibition of AgRP mRNA level in hypothalamus at 50 mg/kg, po for 4 days relative to control; assay type: functional
Procedure, shortened: (§1)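 Male ddY mice dosed po once daily at 15:00–17:00 for 4 d. Hypothalamus dissected 1 h after final dose, held in RNAlater, total RNA extracted. NPY and AgRP mRNA quantified by SYBR qPCR (40 cycles, annealing 58 °C) by relative quantification normalised to β-actin and expressed as ratio to control; n = 6, mean ± SEM.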

Mus musculus [7] = test: Antiobesity activity in ddY mouse assessed as inhibition of food intake at 50 mg/kg, po; assay type: functional, organism-based; parameters: dose 50 mg/kg
Ileum [8] = test: Induction of 5-HT release from ddY mouse ileum assessed as remaining 5-HT per mg of protein at 1000 µM after 20 mins by HPLC (RVb = 0.861 +/- 0.164 ng/mg protein)
Ileum [9] = test: Induction of 5-HT release from ddY mouse ileum assessed as remaining 5-HT per mg of protein at 100 µM after 20 mins by HPLC (RVb = 0.861 +/- 0.164 ng/mg protein)
Mus musculus [10] = test: Antiobesity activity in ddY mouse assessed as inhibition of neuropeptide Y mRNA level in hypothalamus at 50 mg/kg, po for 4 days relative to control; assay type: functional; procedure, shortened: as §1
Mus musculus [11] = test: Antiobesity activity in ddY mouse assessed as inhibition of AgRP mRNA level in hypothalamus at 25 mg/kg, po for 4 days relative to control; assay type: functional; procedure, shortened: as §1
Mus musculus [12] = test: Antiobesity activity in ddY mouse assessed as inhibition of neuropeptide Y mRNA level in hypothalamus at 25 mg/kg, po for 4 days relative to control; assay type: functional; procedure, shortened: as §1
Ileum [13] = test: Induction of 5-HT release from ddY mouse ileum assessed per gram of tissue at 100 µM after 20 mins by HPLC (RVb = 11.2 +/- 1.3 ng/g tissue)
Mus musculus [14] = test: Antiobesity activity in capsaicin-treated ddY mouse assessed as reduction in food intake at 50 mg/kg, po for 3 days; assay type: functional, organism-based; parameters: dose 50 mg/kg
Mus musculus [15] = test: Antiobesity activity in ddY mouse assessed as gastric emptying at 50 mg/kg, po measured for 30 mins by Phenol red method (RVb = 90.4 +/- 1.2 %); assay type: functional, Stomach
Ileum [16] = test: Induction of 5-HT release from ddY mouse ileum assessed as remaining 5-HT per gram of tissue at 100 uM after 20 mins by HPLC (RVb = 68.8 +/- 12.4 ng/g tissue)
Mus musculus [17] = test: Antiobesity activity in capsaicin treated ddY mouse assessed as inhibition of gastric emptying at 50 mg/kg, po measured for 30 mins by Phenol red method (RVb = 87.7 +/- 2.3 %); assay type: functional, Stomach; parameters: scale not given: the % may be the effect or the level left
Mus musculus [18] = test: Antiobesity activity in ddY mouse assessed as gastric emptying at 25 mg/kg, po measured for 30 mins by Phenol red method (RVb = 90.4 +/- 1.2 %); assay type: functional, Stomach
Ileum [19] = test: Induction of 5-HT release from ddY mouse ileum assessed per gram of tissue at 1000 µM after 20 mins by HPLC (RVb = 11.2 +/- 1.3 ng/g tissue)
Ileum [20] = test: Induction of 5-HT release from ddY mouse ileum assessed as remaining 5-HT per gram of tissue at 1000 µM after 20 mins by HPLC (RVb = 68.8 +/- 12.4 ng/g tissue)
Mus musculus [21] = test: Antiobesity activity in capsaicin treated ddY mouse assessed as gastric emptying at 25 mg/kg, po measured for 30 mins by Phenol red method (RVb = 87.7 +/- 2.3 %); assay type: functional, Stomach

C/C=C(\C)C(=O)O[C@H]1[C@H](OC(C)=O)[C@]2(CO)[C@H](O)[C@H](O)[C@]3(C)C(=CC[C@@H]4[C@@]5(C)CC[C@H](O[C@@H]6O[C@H](C(=O)O)[C@@H](O)[C@H](O[C@@H]7OC[C@H](O)[C@H](O)[C@H]7O[C@@H]7OC[C@@H](O)[C@H](O)[C@H]7O)[C@H]6O[C@@H]6O[C@H](CO)[C@H](O)[C@H](O)[C@H]6O)C(C)(C)[C@@H]5CC[C@]43C)[C@@H]2CC1(C)C [CHAKASAPONIN III]
Activity (Mus musculus [1]): 12.6 g

C/C=C(\C)C(=O)O[C@H]1[C@H](OC(C)=O)[C@]2(CO)[C@H](O)C[C@]3(C)C(=CC[C@@H]4[C@@]5(C)CC[C@H](O[C@@H]6O[C@H](C(=O)O)[C@@H](O)[C@H](O[C@@H]7OC[C@H](O)[C@H](O)[C@H]7O[C@@H]7OC[C@@H](O)[C@H](O)[C@H]7O)[C@H]6O[C@@H]6O[C@H](CO)[C@H](O)[C@H](O)[C@H]6O)C(C)(C)[C@@H]5CC[C@]43C)[C@@H]2CC1(C)C [CHAKASAPONINS I]
Activity (Mus musculus [1]): 10.5 g
Activity (Mus musculus [2]): 68%
Activity (Mus musculus [3]): 76.4%
Activity (Mus musculus [4]): 55.7%
Activity (Mus musculus [5]): 79.2%

C/C=C(\C)C(=O)O[C@H]1[C@H](OC(=O)/C(C)=C/C)[C@]2(CO)[C@H](O)[C@H](O)[C@]3(C)C(=CC[C@@H]4[C@@]5(C)CC[C@H](O[C@@H]6O[C@H](C(=O)O)[C@@H](O)[C@H](O[C@@H]7OC[C@H](O)[C@H](O)[C@H]7O[C@@H]7OC[C@@H](O)[C@H](O)[C@H]7O)[C@H]6O[C@@H]6O[C@H](CO)[C@H](O)[C@H](O)[C@H]6O)C(C)(C)[C@@H]5CC[C@]43C)[C@@H]2CC1(C)C [CHAKASAPONIN II]
fold change (FC) (Mus musculus [6]): 1.03
inhibition (Mus musculus [7]): Active
Activity (Ileum [8]): 0.396 ng/mg
Activity (Ileum [9]): 0.659 ng/mg
fold change (FC) (Mus musculus [10]): 0.63
fold change (FC) (Mus musculus [11]): 1.08
fold change (FC) (Mus musculus [12]): 1.09
Activity (Ileum [13]): 15.6 ng/g
Activity (Mus musculus [14]): Active
Activity (Mus musculus [15]): 57.6%
Activity (Ileum [16]): 50.8 ng/g
Activity (Mus musculus [17]): 67.1%
Activity (Mus musculus [18]): 77.9%
Activity (Ileum [19]): 28.3 ng/g
Activity (Ileum [20]): 31.6 ng/g
Activity (Mus musculus [21]): 81.4%

CC1(C)C[C@H]2C3=CC[C@@H]4[C@@]5(C)CC[C@H](O[C@@H]6O[C@H](C(=O)O)[C@@H](O)[C@H](O[C@@H]7OC[C@H](O)[C@H](O)[C@H]7O[C@@H]7OC[C@@H](O)[C@H](O)[C@H]7O)[C@H]6O[C@@H]6O[C@H](CO)[C@H](O)[C@H](O)[C@H]6O)C(C)(C)[C@@H]5CC[C@@]4(C)[C@]3(C)[C@@H](O)[C@@H](O)[C@@]2(CO)[C@@H](O)[C@@H]1O
inhibition (Mus musculus [6]): inactive
inhibition (Mus musculus [11]): inactive
inhibition (Mus musculus [12]): inactive
